Data as given in PMC4803553 (Endocrinology and Metabolism, 2016).
Read-outs that look alike come from different tables or passages of the source.

Tests used:
hemoglobin A1c (HbA1c) = format: in vivo, human; settings: mean±SD; for After treatment HbA1c: after 3 months of treatment, kidney transplant patients with diabetes; for Difference of HbA1c (ΔHbA1c): change from baseline to 3 months of treatment
Summary of the method: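 Renal allograft recipients with diabetes, all on cyclosporine-based triple maintenance therapy, started a DPP-4 inhibitor after transplant, at full or renally adjusted reduced dose (50 mg once daily). HbA1c was measured by immunoturbidimetry on an automated analyser and reported as NGSP %. Values at baseline and after 3 months of treatment were compared by paired t test; mean±SD.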

Renal function = format: in vivo, human; settings: follow-up after DPP-4 inhibitor treatment, mean±SD; for Follow-up eGFR: MDRD equation
Summary of the method: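 Fasting early-morning antecubital venous blood was taken from renal allograft recipients receiving a DPP-4 inhibitor. Creatinine was measured by the Jaffe method. eGFR was calculated with the Modification of Diet in Renal Disease study equation. Values are reported as mean±SD and were compared across inhibitor groups by one-way ANOVA with Scheffe post hoc tests.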

[1] = cited from earlier work

| Compound | After treatment HbA1c (hemoglobin A1c (HbA1c)) | Difference of HbA1c (ΔHbA1c) (hemoglobin A1c (HbA1c)) | Difference of HbA1c (ΔHbA1c) (hemoglobin A1c (HbA1c); listed as sitagliptin) | Follow-up eGFR (Renal function) | Follow-up creatinine (Renal function) | Eliminated in an unchanged form in the urine [1] | Difference of HbA1c (ΔHbA1c) (hemoglobin A1c (HbA1c); listed as vildagliptin) | Eliminated in an unchanged form via the feces [1] | Renal excretion, share of elimination [1] |
| --- | --- | --- | --- | --- | --- | --- | --- | --- | --- |
| N[C@@H](CC(=O)N1CCn2c(nnc2C(F)(F)F)C1)Cc1cc(F)c(F)cc1F [Sitagliptin, sitagliptin] | 7.18±1.21% | -0.53±0.95% | –0.53%±0.95% | 61.03±16.50 mL/min/1.73 m^2 | 1.22 ± 0.82 mg/dL | 79% | – | – | – |
| N#C[C@@H]1CCCN1C(=O)CNC12CC3CC(CC(O)(C3)C1)C2 [Vildagliptin, vildagliptin] | 7.08±1.81% | -0.38±1.03% | – | 58.21±17.76 mL/min/1.73 m^2 | 1.41 ± 0.95 mg/dL | – | –0.38%±1.03% | – | – |
| CC#CCn1c(N2CCC[C@@H](N)C2)nc2c1c(=O)n(Cc1nc(C)c3ccccc3n1)c(=O)n2C [Linagliptin, linagliptin] | 6.79±0.63% | -1.40±1.34% | – | 62.82±18.74 mL/min/1.73 m^2 | 1.25 ± 0.42 mg/dL | – | – | 84.7% | 5.4% |
